Screening data from PubChem.
Sampled rows, rich in hits. Any-hit rate of the full collection: about 2.2%.
Env fusion inh: inhibitors of HIV-1 Env-driven cell-cell fusion, primary screen, HeLa-JRFL effector, CEM21 target cells, luciferase | inhibition, % at 12.3 µM | 360,000 tested, 1.1% active | AID 651610, 2012;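 active = mean replicate inhibition score of at least 50 and every replicate individually at or above 50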;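 note: 0% = plate neutral controls and 100% = maraviroc near 300 nM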
rRNA inh HTS: reduced GFP signal of wild-type E. coli, primary screen, bacterial rRNA inhibitor project, GFP/RFP fluorescence, OD600, single point; E. coli WT GFP vs humanized-ribosome RFP mutants, 24 h; active compounds read low; DMSO median 0, no signal -100; GFP signal change (wild-type ribosome), % (test concentration not listed); 350,000 tested, 1.6% active; AID 720706, 2013;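 active = significant combined selectivity score with lowered wild-type GFP, culture density cut under 30%, mutant RFP and density less affected; inactive = any of these conditions unmet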
FN deposition inh: inhibitors of fibronectin matrix deposition, primary screen, AH1F cells, Alexa488-fibronectin fluorescence, plate reader; 350,000 tested, 0.086% active; inhibition, % at 12.6 µM; AH1F fibroblasts, overnight;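 active = mean inhibition across replicates of 30% or more, regardless of how many single replicates reach that level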;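 note: positive control wells lacked labelled fibronectin entirely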
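Measured by – fluorescence 485/525 nm · System – AH1F fibroblast monolayer, labelled fibronectin deposition · Amount – 10000 cells per well · Buffer or medium – serum-reduced DMEM (2% serum) · Doses – single dose, pinned · Also added – fluorescent fibronectin at 24 nM final · Schedule – 1 h cell attachment, overnight exposure to compound and label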
PDI inh: inhibitors of human PDI, primary screen, biochemical, turbidity, single point, plate reader; PDI insulin aggregation turbidity, A650, 90 min; AID 588391, 2011; 350,000 tested, 0.052% active; Protein disulfide-isomerase (Homo sapiens), P07237; inhibition, % at 10 µM;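 active = mean inhibition across replicates of 30% or more, whatever share of single replicates reach that level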
ERp5 inh: inhibitors of ERp5-driven insulin aggregation, primary screen, biochemical, turbidity, absorbance 650 nm, single point | 90 min | inhibition, % at 9.99 µM | 350,000 tested, 0.05% active | AID 651711, 2012;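 active = mean replicate inhibition above about 25%, with every replicate also reaching it, limit read from the data, passing the limit was not always enough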
Target sequence (Q15084 whole entry, looked up): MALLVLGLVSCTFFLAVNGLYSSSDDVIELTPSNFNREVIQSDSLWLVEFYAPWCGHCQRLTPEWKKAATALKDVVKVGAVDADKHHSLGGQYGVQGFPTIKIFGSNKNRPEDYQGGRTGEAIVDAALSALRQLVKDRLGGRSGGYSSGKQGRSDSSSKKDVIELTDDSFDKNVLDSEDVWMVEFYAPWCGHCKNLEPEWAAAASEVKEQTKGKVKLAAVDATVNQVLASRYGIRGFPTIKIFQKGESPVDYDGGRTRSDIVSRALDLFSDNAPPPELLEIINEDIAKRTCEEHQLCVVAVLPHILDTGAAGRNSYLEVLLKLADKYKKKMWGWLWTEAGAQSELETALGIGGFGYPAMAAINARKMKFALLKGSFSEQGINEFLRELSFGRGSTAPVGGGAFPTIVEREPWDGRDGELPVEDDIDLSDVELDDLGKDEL
PvdQ acylase: P. aeruginosa PvdQ acylase inhibitors, primary screen, biochemical, fluorescence, plate reader and imaging, single point | purified PvdQ acylase | inhibition, % at 10 µM | 340,000 tested, 0.063% active; in the data active = inhibition above about 30%, passing the limit was not always enough;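 note: 0% = vehicle neutral wells and 100% = reference inhibitor wells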
An asterisk follows results filed as active; . = not tested or not shown; ! = not confirmed by another sample; [ ] = another dose, or the depositor's remark.

SMILES | Env fusion inh | rRNA inh HTS | FN deposition inh | PDI inh | ERp5 inh | PvdQ acylase
CCC(C(=O)NC1CCCC1)n1c(-c2ccncc2)nc2ccccc21 (configuration not stated) | -2.5 | 3.6 | -4.7 | . | -0.8 | .
CCCN1C[C@@H](C)[C@H](OC)CN(C)C(=O)c2cc(NC(=O)C3CC3)ccc2OC[C@@H]1C | . | 0.5 | -2.7 | . | 1.0 | .
CCCCN(Cc1cc2ccccc2[nH]c1=O)S(=O)(=O)c1ccc(C)cc1 | -12.4 | -13.8 | -23.1 | . | -14.3 | -3.6
C[C@H](CO)N1C[C@H](C)[C@H](CN(C)Cc2ccc(C(=O)O)cc2)OCCCC[C@H](C)Oc2ccc(NC(=O)Nc3ccc(C(F)(F)F)cc3)cc2C1=O | 9.6[16.7 µM] | -1.9 | . | . | -1.6 | .
CCOC(=O)N1CCC(N2Cc3cccc(C(=O)Nc4ccccc4OC)c3C2=O)CC1 | 6.3 | -21.1* | 7.4 | -1.5 | 2.1 | -3.1
O=C(NCC[C@@H]1CC[C@@H](NS(=O)(=O)c2ccccc2)[C@@H](CO)O1)c1cc(Cl)cc(Cl)c1 | -12.8[16.7 µM] | -16.4*! | -4.3 | . | 5.1 | .
COc1ccc(-c2csc(-c3ccc(O)cc3)n2)cc1 | -125.0 | -27.8* | 26.5 | -8.7 | -0.4 | -4.7
C[C@H]1CN([C@@H](C)CO)C(=O)c2cc(NC(=O)c3ccncc3)ccc2O[C@@H]1CN(C)C(=O)Nc1ccc2c(c1)OCO2 | . | 3.4 | . | . | 3.2 | .
COc1cc(CN2CC3(CCN(C(C)=O)CC3)c3c([nH]c4cc(OC)ccc34)[C@H]2CO)cc(OC)c1 | . | 5.5 | . | . | -1.0 | .
Cc1noc(C)c1S(=O)(=O)N(C)C[C@@H]1Oc2ccc(NC(=O)NC3CCCCC3)cc2CC(=O)N([C@@H](C)CO)C[C@@H]1C | 62.0*[16.7 µM] | 1.0 | 1.1 | . | 1.1 | .
CCCC#Cc1ccc2c(c1)O[C@H](CN(C)Cc1ccc3c(c1)OCO3)[C@@H](C)CN([C@H](C)CO)S2(=O)=O | 17.6[16.7 µM] | -5.4 | -3.9 | . | -0.6 | .
CO[C@@H]1CN(C)C(=O)c2ccc(NC(=O)NC(C)C)cc2OC[C@H](C)N(CC2CC2)C[C@@H]1C | 7.1[16.7 µM] | -2.7 | . | . | 1.4 | .
CC(=O)N1CC(C)Sc2ccc(S(=O)(=O)NCCc3ccc(C)cc3)cc21 (configuration not stated) | 1.5 | -43.9 | 0.6 | -1.6 | 2.2 | -1.1
CCOC(=O)c1cc(-c2cccc([N+](=O)[O-])c2)on1 | -10.5 | 1.0 | -2.3 | 6.9 | -6.5 | 61.9*
COCC(=O)N1C[C@H](C)[C@@H](OC)CN(C)C(=O)c2cc(NC(=O)NC(C)C)ccc2OC[C@@H]1C | 2.0[16.7 µM] | 0.5 | -23.3 | . | 3.7 | .
Nc1nc(Cl)nc2c1ncn2C1OC(CO)C(O)C1O (configuration not stated) | . | . | . | . | 0.5 | .
COCC(=O)Nc1ccc2c(c1)C(=O)N(C)C[C@@H](OC)[C@@H](C)CN(C)[C@H](C)CO2 | 59.7*[16.7 µM] | 3.1 | 5.2 | . | 2.1 | .
Cc1nc2ncnn2c(N2CCN(c3cccc(C(F)(F)F)c3)CC2)c1C | 60.1* | . | . | 1.3 | . | -10.5
CN1C(=O)c2cc(NC(=O)c3cccc(F)c3)ccc2OC[C@H]2O[C@@H](CC(=O)N3CCc4ccccc4C3)CC[C@@H]21 | . | -26.2* | 12.7 | . | 5.7 | .
CCCOc1ccc(/C=N/Nc2cc(N3CCOCC3)ncn2)c(O)c1 | 67.3* | 18.1 | 4.1 | -6.3 | 1.4 | -0.6
CCCNC(=O)C[C@@H]1CC[C@H]2[C@H](COc3ccc(NC(=O)c4ccc(OC)cc4)cc3C(=O)N2C)O1 | 8.5[16.7 µM] | -3.6 | -14.0 | . | . | .
CC(C)CC#Cc1ccc2c(c1)O[C@@H](CN(C)C(=O)C1CCCCC1)[C@H](C)CN([C@@H](C)CO)S2(=O)=O | 57.1*[16.7 µM] | -2.0 | 2.9 | . | 0.5 | .
CC(=O)Nc1ccc(S(=O)(=O)N(Cc2cccnc2)Cc2cc3ccccc3[nH]c2=O)cc1 | 15.2 | -6.5 | 6.1 | 4.5 | 1.7 | -14.8
C[C@H](NC(=O)C[C@H]1C[C@@H]2c3cc(NC(=O)C4CCC4)ccc3O[C@@H]2[C@H](CO)O1)c1ccccc1 | . | 1.0 | -2.6 | . | 11.3 | .
COc1ccc(S(=O)(=O)N2CC[C@@H]3[C@@H](CO)Nc4ccc(C5=CCCCC5)cc4[C@@H]32)cc1 | . | -1.5 | -11.1 | . | -0.3 | .
SMILES | Env fusion inh | rRNA inh HTS | FN deposition inh | PDI inh | ERp5 inh | PvdQ acylase
O=C(Nc1ccccc1)c1ccccc1NS(=O)(=O)c1ccc(Cl)s1 | . | . | . | -6.4 | . | -7.5
COc1cccc(NC(=O)N2CC3(C2)[C@H](c2ccccc2)[C@H](CO)N3C(=O)C2CC2)c1 | . | -1.2 | 8.3 | . | -2.5 | .
C[C@@H]1CCCCO[C@H](CN(C)Cc2ccc3c(c2)OCO3)[C@@H](C)CN([C@H](C)CO)C(=O)c2cc(NC(=O)C3CCCCC3)ccc2O1 | 17.1[16.7 µM] | 1.4 | . | . | 1.6 | .
O=C(N[C@H](C(=O)N1CCC[C@H]1C(=O)NC1CCCC1)C1CCCCC1)c1ccc(Cl)cc1Cl | -28.1 | -28.0* | 1.7 | . | 2.7 | .
N=c1c2c(n(Cc3ccc(F)cc3)c3c1CCC3)CCC2 | . | -29.3* | . | 6.8 | 8.0 | 2.7
O=[N+]([O-])c1ccc(NC(c2ccccc2)c2ccc3cccnc3c2O)cc1 (configuration not stated) | 61.8* | . | 9.4 | 19.2 | 1.0 | -15.4
COc1ccc(OC)c(CN2C(=O)c3ccccc3C2c2nnnn2-c2c(C)cccc2C)c1 (configuration not stated) | 67.9* | -11.2 | 4.5 | . | -2.2 | .
COc1ccc(S(=O)(=O)Nc2ccc3c(c2)C(=O)N([C@@H](C)CO)C[C@H](C)[C@H](CN(C)C)OCCCC[C@@H](C)O3)cc1 | -0.7[16.7 µM] | 2.4 | -11.2 | . | -0.2 | .
COc1cccc(NC(=O)COC(=O)c2sccc2C)c1 | -94.3 | -20.9* | 0.1 | 4.1 | -5.9 | -5.2
C[C@H](CO)N1C[C@H](C)[C@@H](CN(C)Cc2ccc3c(c2)OCO3)Oc2cc(Br)ccc2S1(=O)=O | 4.3 | -14.0 | -15.1 | -2.3 | -4.7 | .
C[C@@H]1CN([C@H](C)CO)C(=O)c2cc(C#Cc3ccccc3)cnc2O[C@H]1CN(C)C(=O)CN(C)C | 17.9[16.7 µM] | 4.1 | 11.7 | . | 4.9 | .
O=C(CCCc1ccccc1)c1ccc2c(c1)OCCO2 | . | -30.0* | . | 0.8 | 8.9 | -4.5
CCOc1cc(/C=N/NC(=O)c2ccccc2OCc2ccc(F)cc2)ccc1O | -15.0 | -21.2* | -6.2 | -12.0 | 3.4 | 8.6
C[C@H]1CN([C@@H](C)CO)S(=O)(=O)c2ccc(-c3cncnc3)cc2O[C@@H]1CN(C)C(=O)CN(C)C | -8.6[16.7 µM] | 6.6 | -0.6 | . | 2.7 | .
Cc1cccc2cc(-c3ccccc3)c(-c3ccccc3)c[n+]12 | 27.9 | -42.2* | -6.3 | 0.6 | 6.8 | -3.3
